Source: ChEMBL document CHEMBL1148340 (J Med Chem, 2004)

Legend:
[1] = biological target: T1, Human immunodeficiency virus type 1 reverse transcriptase (Human immunodeficiency virus 1, UniProt Q72547); assay: Inhibitory concentration against wild type HIV-1/138Lys reverse transcriptase (RT) using [3H]dGTP as a radioligand
Summary of the method: (§1)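 Recombinant HIV-1 RT (IIIB-derived) or Glu138Lys mutant. Buffer: 50 mM Tris-HCl pH 7.8, 5 mM DTT, 150 mM KCl, 5 mM MgCl₂, 500 μM EDTA, 0.06% Triton X-100, with BSA. Incubated 37 °C, 30 min, then TCA/pyrophosphate precipitation on ice.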

[2] = biological target: T1, Human immunodeficiency virus type 1 reverse transcriptase; assay: Inhibitory concentration against wild type HIV-1 reverse transcriptase (RT) using poly rC.dG as the template or primer; summary of the method: as §1
[3] = Partition coefficient (logP); assay type: physicochemical; settings: octanol/water
CCRF-CEM [4] = assay: Effective concentration required to inhibit HIV-1 induced cytopathicity in human CEM cell lines; assay type: functional, cell-based
Summary of the method: (§2)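 CEM cells at 4 × 10⁵/mL were infected with HIV-1 or HIV-2 at ~100 CCID₅₀ per mL. The cells were mixed 1:1 with serial compound dilutions. Giant cell formation was scored microscopically after 4 days. EC₅₀ is the concentration that inhibited virus-induced cytopathicity by 50%.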

CCRF-CEM [5] = assay: Effective concentration required to inhibit HIV-2 induced cytopathicity in human CEM cell lines; assay type: functional, cell-based; summary of the method: as §2
CCRF-CEM [6] = assay: Cytostatic concentration required to inhibit proliferation of CEM cells; assay type: functional; settings: Homo sapiens
Summary of the method: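 CEM cells were cultured with serial compound dilutions alongside the antiviral assay. CC₅₀ is the concentration that inhibited cell proliferation by 50%.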

MT4 [7] = assay: Cytostatic concentration required to reduce MT-4 cell viability in mock-infected cell cultures; assay type: functional; settings: Homo sapiens
Summary of the method: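 Mock-infected MT-4 cells at 3 × 10⁵/mL were exposed to compound dilutions. Viable cells were counted by trypan blue exclusion. CC₅₀ is the concentration that reduced the number of viable cells by 50%.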

MT4 [8] = assay: Effective concentration required to inhibit HIV-1 induced cytopathicity in human MT-4 cell lines; assay type: functional, cell-based
Summary of the method: (§3)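 MT-4 cells at 3 × 10⁵/mL were infected with HIV-1 or HIV-2 at ~100 CCID₅₀ per mL and mixed 1:1 with compound dilutions. After 5 days, HIV-induced cytopathicity was recorded by trypan blue dye exclusion. EC₅₀ is the concentration that reduced virus-induced loss of cell viability by 50%.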

MT4 [9] = assay: Effective concentration required to inhibit HIV-2 induced cytopathicity in human MT-4 cell lines; assay type: functional, cell-based; summary of the method: as §3
CCRF-CEM [10] = assay: Effective concentration required to inhibit HIV-1E138K induced cytopathicity in human CEM cell lines
[11] = system: Human immunodeficiency virus 1; assay: Anti-HIV activity against PFA-resistant mutant HIV-1W88G strain in P4/R5 cells; assay type: functional, organism-based; settings: Human immunodeficiency virus 1, P4/R5
Summary of the method: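 HeLa-derived P4/R5 reporter cells (stable Tat-activated β-galactosidase under HIV LTR), 5×10^4 cells/mL, infected with HIV-1 LAI or W88G at MOI 0.05 TCID₅₀/mL. Drug added in 2- or 3-fold dilutions, in triplicate. At 48 h, lysis buffer and luminescent substrate added and β-galactosidase read by luminometer. EC₅₀ given as mean ± SD of five independent experiments (three in one case).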

[12] = system: Human immunodeficiency virus 1; assay: Anti-HIV activity against wild type HIV-1(LAI) strain in P4/R5 cells; settings: Human immunodeficiency virus 1, P4/R5

| Compound | IC50 [1] [µM] | IC50 [2] [µM] | logP [3] | EC50 (CCRF-CEM [4]) [nM] | EC50 (CCRF-CEM [5]) [µM] | CC50 (CCRF-CEM [6]) [µM] | CC50 (MT4 [7]) [µM] | EC50 (MT4 [8]) [nM] | EC50 (MT4 [9]) [µM] | EC50 (CCRF-CEM [10]) [µM] | EC50 [11] [nM] | EC50 [12] [nM] |
| --- | --- | --- | --- | --- | --- | --- | --- | --- | --- | --- | --- | --- |
| Cc1cn([C@@H]2O[C@H](CO[Si](C)(C)C(C)(C)C)[C@@]3(OS(=O)(=O)C=C3N)[C@H]2O[Si](C)(C)C(C)(C)C)c(=O)n(C)c1=O | > 100 | 3.1 |  |  |  |  |  |  |  |  |  |  |
| CCOC(=O)P(=O)(O)OCCCn1c(=O)c(C)cn([C@@H]2O[C@H](CO[Si](C)(C)C(C)(C)C)[C@@]3(OS(=O)(=O)C=C3N)[C@H]2O[Si](C)(C)C(C)(C)C)c1=O | 293 | 6.3 | 4.01 | 2130 | > 50 | 135 | 84.3 | 4230 | > 50 | 25 |  |  |
| COC(=O)P(=O)(O)OCCCn1c(=O)c(C)cn([C@@H]2O[C@H](CO[Si](C)(C)C(C)(C)C)[C@@]3(OS(=O)(=O)C=C3N)[C@H]2O[Si](C)(C)C(C)(C)C)c1=O | 394 | 4.7 | 4.01 | 4500 | > 50 | 146 | 55.5 | 20100 | > 50 | > 50 |  |  |
| Cc1cn([C@@H]2O[C@H](CO[Si](C)(C)C(C)(C)C)[C@@]3(OS(=O)(=O)C=C3N)[C@H]2O[Si](C)(C)C(C)(C)C)c(=O)n(CCCOP(=O)(O)C(=O)O)c1=O | 437 | 3.7 | 0.63 | 470 | > 50 | 178 | 111 | 820 | > 50 | ≥ 50 | 160 | 300 |
| Cc1cn([C@@H]2O[C@H](CO[Si](C)(C)C(C)(C)C)[C@@]3(OS(=O)(=O)C=C3N)[C@H]2O[Si](C)(C)C(C)(C)C)c(=O)n(CCCOP(=O)(O)C(=O)OCc2ccccc2)c1=O | 312 | 3.8 | 5.02 | 3000 | > 50 | 138 | 84 | 1260 | > 50 | 20 |  |  |
| COC(=O)P(=O)(OC)OCCCn1c(=O)c(C)cn([C@@H]2O[C@H](CO[Si](C)(C)C(C)(C)C)[C@@]3(OS(=O)(=O)C=C3N)[C@H]2O[Si](C)(C)C(C)(C)C)c1=O (some centres not stated) | > 500 | 11 | 7.12 | 80 | > 50 | 20.9 | 18.4 | 282 | > 10 | > 10 |  |  |
| Cc1cn([C@@H]2O[C@H](CO[Si](C)(C)C(C)(C)C)[C@@]3(OS(=O)(=O)C=C3N)[C@H]2O[Si](C)(C)C(C)(C)C)c(=O)n(CCCO)c1=O | > 100 | 8.1 | 2.26 |  | > 10 |  | 3.86 |  | > 2 | > 2 | 27 | 43 |
| O=C(O)P(=O)(O)O [FOSCARNET] |  |  | -0.56 | 121000 | 105 |  | 230 | 133000 | 140 | 87 | > 300000 | 44000 |
